# Laboratory results taken from ChEMBL document CHEMBL1151705, “Novel azalides derived from 16-membered macrolides. Part II: Isolation of the linear 9-formylcarboxylic acid and its sequential macrocyclization with an amino alcohol or an azidoamine” (2008).
# Tests used:
# Assay type in all cases: functional
# Haemophilus influenzae [1] = test: Antimicrobial activity against drug-susceptible Haemophilus influenzae 1 after 20 hrs by agar dilution method; conditions: Haemophilus influenzae, 20 h; read-out: MIC
# Summary of the method: (§1)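 Streptococci, H. influenzae and M. catarrhalis were precultured on blood agar plates. Suspensions of about 10⁶ CFU/ml were inoculated onto sensitivity disk agar supplemented with 5% horse blood and incubated at 37 °C for 20 h. MIC was read as the lowest drug concentration with no visible growth.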
# Staphylococcus aureus [2] = test: Antimicrobial activity against Staphylococcus aureus 6 expressing inducible ermB after 20 hrs by agar dilution method
# Summary of the method: (§2)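 Agar dilution MIC. S. aureus seed culture was grown in sensitivity test broth. Cell suspension (about 10⁶ CFU/ml) was inoculated onto sensitivity disk agar with 5% horse blood and incubated at 37 °C for 20 h. MIC was the lowest drug concentration that prevented visible growth.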
# Streptococcus pneumoniae [3] = test: Antimicrobial activity against Streptococcus pneumoniae 10 expressing mefA after 20 hrs by agar dilution method; conditions: Streptococcus pneumoniae, 20 h; read-out: MIC; summary of the method: as §1
# Streptococcus pneumoniae [4] = test: Antimicrobial activity against drug-susceptible Streptococcus pneumoniae DP1 Type1 after 20 hrs by agar dilution method; conditions: Streptococcus pneumoniae, 20 h; read-out: MIC; summary of the method: as §1
# Streptococcus pyogenes [5] = test: Antimicrobial activity against drug-susceptible Streptococcus pyogenes 1 after 20 hrs by agar dilution method; conditions: Streptococcus pyogenes, 20 h; read-out: MIC; summary of the method: as §1
# Streptococcus pneumoniae [6] = test: Antimicrobial activity against Streptococcus pneumoniae 7 expressing inducible ermB after 20 hrs by agar dilution method; conditions: Streptococcus pneumoniae, 20 h; read-out: MIC; summary of the method: as §1
# Staphylococcus aureus [7] = test: Antimicrobial activity against drug-susceptible Staphylococcus aureus 2 after 20 hrs by agar dilution method; conditions: Staphylococcus aureus, 20 h; read-out: MIC; summary of the method: as §2
# Streptococcus pneumoniae [8] = test: Antimicrobial activity against Streptococcus pneumoniae 8 expressing inducible ermB after 20 hrs by agar dilution method; conditions: Streptococcus pneumoniae, 20 h; read-out: MIC; summary of the method: as §1
# Staphylococcus aureus [9] = test: Antimicrobial activity against Staphylococcus aureus 4 constitutively expressing ermA after 20 hrs by agar dilution method; summary of the method: as §2
# Streptococcus pneumoniae [10] = test: Antimicrobial activity against Streptococcus pneumoniae 5 constitutively expressing ermB/mefA after 20 hrs by agar dilution method; conditions: Streptococcus pneumoniae, 20 h; read-out: MIC; summary of the method: as §1
# Haemophilus influenzae [11] = test: Antimicrobial activity against drug-susceptible Haemophilus influenzae 2 after 20 hrs by agar dilution method; conditions: Haemophilus influenzae, 20 h; read-out: MIC; summary of the method: as §1
# Haemophilus influenzae [12] = test: Antimicrobial activity against drug-susceptible Haemophilus influenzae 3 after 20 hrs by agar dilution method; conditions: Haemophilus influenzae, 20 h; read-out: MIC; summary of the method: as §1
# Streptococcus pyogenes [13] = test: Antimicrobial activity against Streptococcus pyogenes 3 expressing mefA after 20 hrs by agar dilution method; conditions: Streptococcus pyogenes, 20 h; read-out: MIC; summary of the method: as §1
# Staphylococcus aureus [14] = test: Antimicrobial activity against Staphylococcus aureus 5 expressing inducible ermB after 20 hrs by agar dilution method; conditions: Staphylococcus aureus, 20 h; read-out: MIC; summary of the method: as §2
# Staphylococcus aureus [15] = test: Antimicrobial activity against drug-susceptible Staphylococcus aureus 3 after 20 hrs by agar dilution method; conditions: Staphylococcus aureus, 20 h; read-out: MIC; summary of the method: as §2
# Moraxella catarrhalis [16] = test: Antimicrobial activity against drug-susceptible Moraxella catarrhalis 1 after 20 hrs by agar dilution method; conditions: Moraxella catarrhalis, 20 h; read-out: MIC; summary of the method: as §1
# Streptococcus pneumoniae [17] = test: Antimicrobial activity against Streptococcus pneumoniae 9 expressing mefA after 20 hrs by agar dilution method; conditions: Streptococcus pneumoniae, 20 h; read-out: MIC; summary of the method: as §1
# Haemophilus influenzae [18] = test: Antimicrobial activity against drug-susceptible Haemophilus influenzae 4 after 20 hrs by agar dilution method; conditions: Haemophilus influenzae, 20 h; read-out: MIC; summary of the method: as §1
# Streptococcus pyogenes [19] = test: Antimicrobial activity against Streptococcus pyogenes 2 constitutively expressing ermB after 20 hrs by agar dilution method; summary of the method: as §1
# Staphylococcus aureus [20] = test: Antimicrobial activity against drug-susceptible Staphylococcus aureus 209P JC-1 after 20 hrs by agar dilution method; conditions: Staphylococcus aureus, 209P, 20 h; read-out: MIC; summary of the method: as §2
# Streptococcus pneumoniae [21] = test: Antimicrobial activity against drug-susceptible Streptococcus pneumoniae 2 after 20 hrs by agar dilution method; conditions: Streptococcus pneumoniae, 20 h; read-out: MIC; summary of the method: as §1
# Moraxella catarrhalis [22] = test: Antimicrobial activity against drug-susceptible Moraxella catarrhalis 2 after 20 hrs by agar dilution method; conditions: Moraxella catarrhalis, 20 h; read-out: MIC; summary of the method: as §1
# Streptococcus pneumoniae [23] = test: Antimicrobial activity against Streptococcus pneumoniae 6 constitutively expressing ermB after 20 hrs by agar dilution method; conditions: Streptococcus pneumoniae, 20 h; read-out: MIC; summary of the method: as §1
MIC (Haemophilus influenzae [1]) [µg/mL],MIC (Staphylococcus aureus [2]) [µg/mL],MIC (Streptococcus pneumoniae [3]) [µg/mL],MIC (Streptococcus pneumoniae [4]) [µg/mL],MIC (Streptococcus pyogenes [5]) [µg/mL],MIC (Streptococcus pneumoniae [6]) [µg/mL],MIC (Staphylococcus aureus [7]) [µg/mL],MIC (Streptococcus pneumoniae [8]) [µg/mL],MIC (Staphylococcus aureus [9]) [µg/mL],MIC (Streptococcus pneumoniae [10]) [µg/mL],MIC (Haemophilus influenzae [11]) [µg/mL],MIC (Haemophilus influenzae [12]) [µg/mL],MIC (Streptococcus pyogenes [13]) [µg/mL],MIC (Staphylococcus aureus [14]) [µg/mL],MIC (Staphylococcus aureus [15]) [µg/mL],MIC (Moraxella catarrhalis [16]) [µg/mL],MIC (Streptococcus pneumoniae [17]) [µg/mL],MIC (Haemophilus influenzae [18]) [µg/mL],MIC (Streptococcus pyogenes [19]) [µg/mL],MIC (Staphylococcus aureus [20]) [µg/mL],Compound,further results
> 128,2,1,0.5,0.5,> 128,2,> 128,> 128,> 128,4,16,1,1,1,1,1,16,> 128,1,CCOC(=O)[C@H]1[C@H](C)O[C@@H](O[C@H]2[C@H](N(C)C)[C@@H](O)[C@H](O[C@H]3[C@@H](CC=O)C[C@@H](C)[C@@H](OC(C)=O)CN(CCCCc4ccccc4)CCN(C)C(=O)C[C@@H](OC(=O)CC)[C@@H]3OC)O[C@@H]2C)C[C@@]1(C)OC(C)=O,MIC (Streptococcus pneumoniae [21]): 1 µg/mL; MIC (Moraxella catarrhalis [22]): 1 µg/mL; MIC (Streptococcus pneumoniae [23]): > 128 µg/mL
16,1,0.25,0.25,0.13,32,1,32,> 128,> 128,0.5,2,0.5,0.25,0.5,0.25,0.25,4,> 128,0.25,CCOC(=O)[C@H]1[C@H](C)O[C@@H](O[C@H]2[C@H](N(C)C)[C@@H](O)[C@H](O[C@H]3[C@@H](CC=O)C[C@@H](C)[C@@H](OC(C)=O)CN(CCCCc4ccccc4)CCCNC(=O)C[C@@H](OC(=O)CC)[C@@H]3OC)O[C@@H]2C)C[C@@]1(C)OC(C)=O,MIC (Streptococcus pneumoniae [21]): 0.5 µg/mL; MIC (Moraxella catarrhalis [22]): 0.25 µg/mL; MIC (Streptococcus pneumoniae [23]): > 128 µg/mL
> 128,1,0.25,0.25,0.25,> 128,1,> 128,> 128,> 128,2,16,0.5,0.5,0.5,0.25,0.5,16,> 128,0.5,CCOC(=O)[C@H]1[C@H](C)O[C@@H](O[C@H]2[C@H](N(C)C)[C@@H](O)[C@H](O[C@H]3[C@@H](CC=O)C[C@@H](C)[C@@H](OC(C)=O)CN(CCCCc4ccccc4)CC[C@@H](C)OC(=O)C[C@@H](OC(=O)CC)[C@@H]3OC)O[C@@H]2C)C[C@@]1(C)OC(C)=O,MIC (Streptococcus pneumoniae [21]): 0.25 µg/mL; MIC (Moraxella catarrhalis [22]): 0.5 µg/mL; MIC (Streptococcus pneumoniae [23]): > 128 µg/mL
> 128,2,1,0.5,0.5,32,4,32,> 128,> 128,4,16,1,1,2,1,1,16,> 128,1,CCOC(=O)[C@H]1[C@H](C)O[C@@H](O[C@H]2[C@H](N(C)C)[C@@H](O)[C@H](O[C@H]3[C@@H](CC=O)C[C@@H](C)[C@@H](OC(C)=O)CN(CCCCc4ccccc4)C[C@@H](C)NC(=O)C[C@@H](OC(=O)CC)[C@@H]3OC)O[C@@H]2C)C[C@@]1(C)OC(C)=O,MIC (Streptococcus pneumoniae [21]): 1 µg/mL; MIC (Moraxella catarrhalis [22]): 1 µg/mL; MIC (Streptococcus pneumoniae [23]): > 128 µg/mL
16,0.25,0.13,0.06,0.06,4,0.5,8,> 128,> 128,1,8,0.13,0.13,0.25,0.25,0.13,8,> 128,0.13,CCOC(=O)[C@H]1[C@H](C)O[C@@H](O[C@H]2[C@H](N(C)C)[C@@H](O)[C@H](O[C@H]3[C@@H](CC=O)C[C@@H](C)[C@@H](O)CN(CCCc4ccnc5ccccc45)CC[C@@H](C)OC(=O)C[C@@H](OC(=O)CC)[C@@H]3OC)O[C@@H]2C)C[C@@]1(C)OC(C)=O,MIC (Streptococcus pneumoniae [21]): 0.06 µg/mL; MIC (Moraxella catarrhalis [22]): 0.25 µg/mL; MIC (Streptococcus pneumoniae [23]): > 128 µg/mL
